Published values gathered from unrelated publications.
Protocols differ between the studies behind these lines.
SPHK2: Sphingosine kinase 2 (SPHK2, Homo sapiens, UniProt Q9NRA0)
SIRT1: NAD-dependent protein deacetylase sirtuin-1 (SIRT1, Homo sapiens, UniProt Q96EB6)
XDH: Xanthine dehydrogenase/oxidase (XDH, Bos taurus, UniProt P80457)
Adra1b: Alpha-1B adrenergic receptor (Adra1b, Rattus norvegicus, UniProt P15823)
STAT5B SH2: Signal transducer and activator of transcription 5B, SH2 (STAT5B, Homo sapiens, UniProt P51692)
SLC7A5: Large neutral amino acids transporter small subunit 1 (SLC7A5, Homo sapiens, UniProt Q01650)

Structure (SMILES)	target	assay	conditions	inhibition [%]
O=C(CSc1nc2nccnc2c(=O)n1CCc1ccccc1)Nc1nccs1	SPHK2	enzyme activity, inhibitor	10 µM	0
CCOCCOCCOCCNC(=S)NCCCC[C@H](NS(C)(=O)=O)C(=O)N[C@H](C)C(=O)N[C@@H](CCCNC(=N)N)C(N)=O	SIRT1	enzyme activity, inhibitor	100 µM	16
O=C1CC(CCc2ccccc2)Oc2c(Br)cc(Cl)cc21 (centres unmarked)	SIRT1	enzyme activity, inhibitor, fluorescence	200 µM	6.9
CCCCCCCCCCCCNC(=S)NCCCC[C@H](NC(=O)OCc1ccccc1)C(=O)N[C@@H](Cc1c[nH]c2ccccc12)C(=O)N[C@@H](CCCCNC(=N)N)C(N)=O	SIRT1	enzyme activity, inhibitor	1 µM	76
CCCCCC1CC(=O)c2cccc(Br)c2O1 (centres unmarked)	SIRT1	enzyme activity, inhibitor, fluorescence	200 µM	7.1
[H]/N=C(\N)N1CCC[C@H]1c1nc(-c2ccc(OCC=CCCCC)c(C(F)(F)F)c2)no1	SPHK2	enzyme activity, inhibitor, radiometric	0.3 µM	48
O=C1CC(CCNC(=S)NCCCC[C@H](NS(=O)(=O)c2cccc(F)c2)C(=O)N[C@@H](Cc2c[nH]c3ccccc23)C(=O)NC2CCC2)=NO1	SIRT1	enzyme activity, inhibitor	10 µM	22
[H]/N=C(\N)N1CCC[C@H]1c1nc(-c2ccc(OCC=Cc3ccc(F)cc3)c(C(F)(F)F)c2)no1	SPHK2	enzyme activity, inhibitor, radiometric	0.3 µM	57
O=Cc1c[nH]c2ccccc12	XDH	enzyme activity, inhibitor, absorbance	100 µg/mL	8.1
CCCCCCCCCCCCNC(=S)NCCCC[C@H](NC(=O)OCc1ccccc1)C(=O)N[C@@H](C)C(=O)N[C@@H](CCCNC(=N)N)C(N)=O	SIRT1	enzyme activity, inhibitor	1 µM	61
CC(C)CCn1c(SCC(=O)Nc2ccccc2C(F)(F)F)nc2nccnc2c1=O	Phosphatidylinositol 4-kinase beta (PI4KB, Homo sapiens, UniProt Q9UBF8)	enzyme activity, inhibitor	10 µM	< 20
O=C(c1ccc(F)cc1)N(Cc1ccccc1)C1CCCCC1	Adra1b	cell-free assay	10 µM	4
O=C(CO)c1ccc(O)c(O)c1	XDH	enzyme activity, inhibitor, absorbance	200 µg/mL	43.3
CCCCCC1CC(=O)c2cc(OC)ccc2O1 (centres unmarked)	SIRT1	enzyme activity, inhibitor, fluorescence	200 µM	10.3
O=C(COc1ccc2cc(C(=O)Nc3ccccc3)ccc2c1)NCc1ccc(O)c(O)c1	STAT5B SH2	ligand displacement, FP	100 µM	-2
N[C@@H](Cc1ccc(OC(=O)c2ccccc2)cc1)C(=O)O	SLC7A5	transporter uptake, inhibitor, radiometric	200 µM	49
CCCCCCCCNC(=S)NCCCC[C@H](NS(C)(=O)=O)C(=O)N[C@H](C)C(=O)N[C@@H](CCCNC(=N)N)C(N)=O	SIRT1	enzyme activity, inhibitor	10 µM	71
O=C(O)Cc1ccccc1OP(=O)(O)O	STAT5B SH2	ligand displacement, FP	100 µM	39
NC(CCNC(=O)c1ccccc1)C(=O)O (centres unmarked)	SLC7A5	transporter uptake, inhibitor, radiometric	200 µM	8.6
Ic1cccc2cnccc12	Adra1b	ligand displacement, radioligand	10 µM	7
Oc1ncnc2[nH]ncc12	XDH	enzyme activity, inhibitor, absorbance	25 µg/mL	97
[H]/N=C(\N)N1CCC[C@H]1c1nc(-c2ccc(OCCC=Cc3ccc(C(F)(F)F)cc3)c(C(F)(F)F)c2)no1	SPHK2	enzyme activity, inhibitor, radiometric	0.3 µM	68
CC(C)C1CC(=O)c2cc(Cl)cc(Br)c2O1 (centres unmarked)	SIRT1	enzyme activity, inhibitor, fluorescence	200 µM	2.8
Cn1c(CNC(=S)NCCCC[C@H](NS(=O)(=O)c2cccc(F)c2)C(=O)N[C@@H](Cc2c[nH]c3ccccc23)C(=O)NC2CCC2)n[nH]c1=S	SIRT1	enzyme activity, inhibitor	30 µM	89

Structure (SMILES)	target	assay	conditions	inhibition [%]
N[C@@H](CO)C(=O)O	SLC7A5	transporter uptake, inhibitor, radiometric	200 µM	-1
CCCCCC=CCOc1ccc(-c2noc([C@@H]3CCCN3C(=N)N)n2)cc1C(F)(F)F (mixture of isomers)	SPHK2	enzyme activity, inhibitor, radiometric	0.3 µM	40
NC(COC(=O)c1ccccc1)C(=O)O (centres unmarked)	SLC7A5	transporter uptake, inhibitor, radiometric	200 µM	16
CCCCCCCCCCCCNC(=O)NCCCC[C@H](NS(C)(=O)=O)C(=O)N[C@H](C)C(=O)N[C@@H](CCCNC(=N)N)C(N)=O	SIRT1	enzyme activity, inhibitor	10 µM	38
Cc1ccc(S(=O)(=O)n2cc(CCC3CC(=O)c4cc(Cl)cc(Br)c4O3)c3ccccc32)cc1 (centres unmarked)	SIRT1	enzyme activity, inhibitor, fluorescence	200 µM	23
OCCc1ccc(O)cc1	XDH	enzyme activity, inhibitor, absorbance	100 µg/mL	7.9
CC(C)(C)c1ccc(CCc2ccc(-c3noc([C@@H]4CCCN4C(=N)N)n3)cc2C(F)(F)F)cc1	SPHK2	enzyme activity, inhibitor, radiometric	0.3 µM	71
OCCc1ccc(O)c(O)c1	XDH	enzyme activity, inhibitor, absorbance	100 µg/mL	7.3
N=C(N)N1CCC[C@H]1c1nc(-c2ccc(CCC3CCCC3)c(C(F)(F)F)c2)no1	SPHK2	enzyme activity, inhibitor, radiometric	0.3 µM	25
O=C(O)c1ccc(O)c(O)c1	XDH	enzyme activity, inhibitor, absorbance	200 µg/mL	20.8
CCCCCC1CC(O)c2cc(Cl)cc(Br)c2O1 (centres unmarked)	SIRT1	enzyme activity, inhibitor, fluorescence	200 µM	-5.5
CS(=O)(=O)Nc1cccc(-c2csc(NC(=O)CSc3nc4nccnc4c(=O)n3CCc3ccccc3)n2)c1	SPHK2	enzyme activity, inhibitor	10 µM	-12
O=C(O)c1ccc(O)cc1	XDH	enzyme activity, inhibitor, absorbance	200 µg/mL	17.9
N[C@@H](CCCCNC(=O)c1ccccc1)C(=O)O	SLC7A5	transporter uptake, inhibitor, radiometric	200 µM	38
CCOCCOCCNC(=S)NCCCC[C@H](NS(C)(=O)=O)C(=O)N[C@H](C)C(=O)N[C@@H](CCCNC(=N)N)C(N)=O	SIRT1	enzyme activity, inhibitor	100 µM	12
O=C(NC1CCC1)[C@H](Cc1c[nH]c2ccccc12)NC(=O)[C@H](CCCCNC(=S)NCCn1nn[nH]c1=O)NS(=O)(=O)c1cccc(F)c1	SIRT1	enzyme activity, inhibitor	10 µM	17
CCCC1CC(=O)c2cc(Cl)cc(Br)c2O1 (centres unmarked)	SIRT1	enzyme activity, inhibitor, fluorescence	200 µM	6.4
CCCCCCCCCCCCNC(=S)NCCCC[C@H](NC(=O)C1CCCCC1)C(=O)N[C@H](C)C(=O)N[C@@H](CCCNC(=N)N)C(N)=O	SIRT1	enzyme activity, inhibitor	1 µM	44
O=C1C=C(c2ccc(O)c(O)c2)CO1	XDH	enzyme activity, inhibitor, absorbance	100 µg/mL	17.2
N=C(N)N1CCC[C@H]1c1nc(-c2ccc(CCC3CC3)c(C(F)(F)F)c2)no1	SPHK2	enzyme activity, inhibitor, radiometric	0.3 µM	32
CCCCCC1CC(=O)c2cc(C)cc(C)c2O1 (centres unmarked)	SIRT1	enzyme activity, inhibitor, fluorescence	200 µM	3.2
CCCCCCCCCCCCNC(=S)NCCCC[C@H](NC(=O)OCc1ccccc1)C(=O)N[C@@H](CCCCN)C(=O)N[C@@H](CCCNC(=N)N)C(N)=O	SIRT1	enzyme activity, inhibitor	1 µM	25
[H]/N=C(\N)N1CCC[C@H]1c1nc(-c2ccc(OCC=Cc3ccc(C(F)(F)F)cc3)c(C(F)(F)F)c2)no1	SPHK2	enzyme activity, inhibitor, radiometric	0.3 µM	75
